In ChEMBL document CHEMBL1151442, “Genetic and phenotypic identification of fusidic acid-resistant mutants with the small-colony-variant phenotype in Staphylococcus aureus” (2007):
Values after ≈ are worked out from the molar mass of the structure shown.

How the values were obtained:
Format in all cases: functional
Staphylococcus aureus [1] = test: Antibacterial activity against fusidic acid-resistant Staphylococcus aureus AH197 harboring Leu456Phe mutation in fusA gene after 18 to 24 hrs by Etest strip assay
Method in brief: (§1)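 Mutants of lab strain 8325-4 were selected on LA with FA 2 μg/ml for 48 h at 37°C and purified on selective medium. For the MIC, one colony was suspended in 0.9% NaCl to 0.5 McFarland and swabbed onto Mueller-Hinton agar. An Etest strip was applied and plates were incubated at 37°C for 18–24 h until the lawn was evident.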

Staphylococcus aureus [2] = test: Antibacterial activity against kanamycin-resistant Staphylococcus aureus AH362 (SCV-34) harboring TAA stop codon at nucleotide 282 in rplF gene after 18 to 24 hrs by Etest strip assay
Method in brief: (§2)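 SCVs of a Rifr 8325-4 derivative were selected on LA with KAN at 8, 16 or 24 μg/ml for 48 h at 37°C. They were purified at the same KAN level and screened on LA plus FA 1 μg/ml.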

Staphylococcus aureus [3] = test: Antibacterial activity against kanamycin-resistant and fusidic acid-susceptible Staphylococcus aureus AH420 harboring deletion of nucleotide 72-80 in rplF gene after 18 to 24 hrs by Etest strip assay
Method in brief: (§3)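 Etest MIC: a single colony was suspended in 0.9% NaCl to 0.5 McFarland and swabbed over Mueller-Hinton agar. The strip was applied and plates were incubated at 37°C for 18 to 24 h until an SCV lawn grew.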

Staphylococcus aureus [4] = test: Antibacterial activity against fusidic acid-resistant Staphylococcus aureus AH198 harboring Gly452Ser mutation in fusA gene after 18 to 24 hrs by Etest strip assay; method in brief: as §1
Staphylococcus aureus [5] = test: Antibacterial activity against kanamycin-resistant Staphylococcus aureus AH334 (SCV-6) harboring Thr436Ile mutation in fusA gene after 18 to 24 hrs by Etest strip assay; method in brief: as §2
Staphylococcus aureus [6] = test: Antibacterial activity against kanamycin-resistant Staphylococcus aureus AH378 (SCV-50) harboring -1 frameshift mutation at nucleotide 221 in rplF gene after 18 to 24 hrs by Etest strip assay; method in brief: as §2
Staphylococcus aureus [7] = test: Antibacterial activity against fusidic acid-resistant Staphylococcus aureus AH202 harboring CTG start codon at nucleotide 1 in rplF gene after 18 to 24 hrs by Etest strip assay; method in brief: as §1
Staphylococcus aureus [8] = test: Antibacterial activity against fusidic acid-susceptible wild type Staphylococcus aureus 8325-4 after 18 to 24 hrs by Etest strip assay
Method in brief: (§4)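 The inoculum was a single colony suspended in 0.9% NaCl to 0.5 McFarland and swabbed over a Mueller-Hinton agar plate. An Etest gradient strip was then applied, and the plate was incubated at 37°C for 18 to 24 h until lawn growth was evident. MIC was read from the strip following the manufacturer's instructions.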

Staphylococcus aureus [9] = test: Antibacterial activity against kanamycin-susceptible wild type Staphylococcus aureus AH001 after 18 to 24 hrs by Etest strip assay; method in brief: as §4
Staphylococcus aureus [10] = test: Antibacterial activity against kanamycin-resistant and fusidic acid-susceptible Staphylococcus aureus AH421 harboring Pro404Arg mutation in fusA gene after 18 to 24 hrs by Etest strip assay; method in brief: as §3
Staphylococcus aureus [11] = test: Antibacterial activity against kanamycin-resistant Staphylococcus aureus AH383 (SCV-55) harboring TAA stop codon at nucleotide 139 in rplF gene after 18 to 24 hrs by Etest strip assay; method in brief: as §2
Staphylococcus aureus [12] = test: Antibacterial activity against kanamycin-resistant Staphylococcus aureus AH357 (SCV-29) harboring TAA stop codon at nucleotide 301 in rplF gene after 18 to 24 hrs by Etest strip assay; method in brief: as §2
Staphylococcus aureus [13] = test: Antibacterial activity against kanamycin-resistant Staphylococcus aureus AH379 (SCV-51) harboring TAA stop codon at nucleotide 418 in rplF but gene after 18 to 24 hrs by Etest strip assay; method in brief: as §2
Staphylococcus aureus [14] = test: Antibacterial activity against kanamycin-resistant Staphylococcus aureus AH329 (SCV-1) harboring Arg659Cys mutation in fusA gene after 18 to 24 hrs by Etest strip assay; method in brief: as §2
Staphylococcus aureus [15] = test: Ratio of MIC for kanamycin-resistant Staphylococcus aureus harboring mutations in FusA gene to MIC for wild type kanamycin-susceptible Staphylococcus aureus AH001
Staphylococcus aureus [16] = test: Antibacterial activity against fusidic acid-resistant Staphylococcus aureus AH190 harboring Arg464His mutation in fusA gene after 18 to 24 hrs by Etest strip assay; method in brief: as §1
Staphylococcus aureus [17] = test: Antibacterial activity against kanamycin-resistant and fusidic acid-susceptible Staphylococcus aureus AH291 harboring Arg659His mutation in fusA gene after 18 to 24 hrs by Etest strip assay; method in brief: as §3
Staphylococcus aureus [18] = test: Antibacterial activity against kanamycin-resistant Staphylococcus aureus AH347 (SCV-19) harboring Arg659Ser mutation in fusA gene after 18 to 24 hrs by Etest strip assay; method in brief: as §2
Staphylococcus aureus [19] = test: Antibacterial activity against fusidic acid-resistant Staphylococcus aureus AH193 harboring TAA stop codon at nucleotide 299 in rplF gene after 18 to 24 hrs by Etest strip assay; method in brief: as §1
Staphylococcus aureus [20] = test: Antibacterial activity against kanamycin-resistant Staphylococcus aureus AH352 (SCV-24) harboring -1 frameshift mutation at nucleotide 106 in rplF gene after 18 to 24 hrs by Etest strip assay; method in brief: as §2
Staphylococcus aureus [21] = test: Antibacterial activity against kanamycin-resistant and fusidic acid-susceptible Staphylococcus aureus AH288 harboring Gly617Asp mutation in fusA gene after 18 to 24 hrs by Etest strip assay; method in brief: as §3
Staphylococcus aureus [22] = test: Antibacterial activity against kanamycin-resistant Staphylococcus aureus AH380 (SCV-52) harboring -1 frameshift mutation at nucleotide 158 in rplF gene after 18 to 24 hrs by Etest strip assay; method in brief: as §2
Staphylococcus aureus [23] = test: Antibacterial activity against fusidic acid-resistant Staphylococcus aureus AH204 harboring deletion of nucleotide 203-231 in rplF gene after 18 to 24 hrs by Etest strip assay; method in brief: as §1
Staphylococcus aureus [24] = test: Antibacterial activity against kanamycin-resistant Staphylococcus aureus AH370 (SCV-42) harboring TAA stop codon at nucleotide 229 in rplF gene after 18 to 24 hrs by Etest strip assay; method in brief: as §2
Staphylococcus aureus [25] = test: Antibacterial activity against kanamycin-resistant Staphylococcus aureus AH390 (SCV-62) harboring +1 frameshift mutation at nucleotide 84 in rplF gene after 18 to 24 hrs by Etest strip assay; method in brief: as §2
Staphylococcus aureus [26] = test: Antibacterial activity against kanamycin-resistant Staphylococcus aureus AH392 (SCV-64) harboring -1 frameshift mutation at nucleotide 383 in rplF gene after 18 to 24 hrs by Etest strip assay; method in brief: as §3
Staphylococcus aureus [27] = test: Antibacterial activity against kanamycin-resistant Staphylococcus aureus AH332 (SCV-4) harboring Ala655Glu mutation in fusA gene after 18 to 24 hrs by Etest strip assay; method in brief: as §2
Staphylococcus aureus [28] = test: Antibacterial activity against fusidic acid-resistant Staphylococcus aureus AH206 harboring Arg464Ser mutation in fusA gene after 18 to 24 hrs by Etest strip assay; method in brief: as §1
Staphylococcus aureus [29] = test: Antibacterial activity against kanamycin-resistant Staphylococcus aureus AH384 (SCV-56) harboring -1 frameshift mutation at nucleotide 221 in rplF gene after 18 to 24 hrs by Etest strip assay; method in brief: as §2
Staphylococcus aureus [30] = test: Antibacterial activity against kanamycin-resistant Staphylococcus aureus AH348 (SCV-20) harboring TGA stop codon at nucleotide 244 in rplF gene after 18 to 24 hrs by Etest strip assay; method in brief: as §2
Staphylococcus aureus [31] = test: Antibacterial activity against fusidic acid-resistant Staphylococcus aureus AH209 harboring deletion of nucleotide 404-427 in rplF gene after 18 to 24 hrs by Etest strip assay; method in brief: as §1

CN[C@@H]1[C@H](O[C@H]2[C@H](O[C@H]3[C@H](O)[C@@H](O)[C@H](N=C(N)N)[C@@H](O)[C@@H]3N=C(N)N)O[C@@H](C)[C@]2(O)C=O)O[C@@H](CO)[C@H](O)[C@H]1O [STREPTOMYCIN]
MIC (Staphylococcus aureus [1]): 8 µg/mL (≈ 13.8 µM) | MIC (Staphylococcus aureus [2]): 256 µg/mL (≈ 440 µM) | MIC (Staphylococcus aureus [3]): 256 µg/mL (≈ 440 µM) | MIC (Staphylococcus aureus [4]): 6 µg/mL (≈ 10.3 µM) | MIC (Staphylococcus aureus [5]): 192 µg/mL (≈ 330 µM) | MIC (Staphylococcus aureus [6]): 256 µg/mL | MIC (Staphylococcus aureus [7]): 16 µg/mL (≈ 27.5 µM) | MIC (Staphylococcus aureus [8]): 3 µg/mL (≈ 5.16 µM) | MIC (Staphylococcus aureus [9]): 3 µg/mL (≈ 5.16 µM) | MIC (Staphylococcus aureus [10]): 12 µg/mL (≈ 20.6 µM) | MIC (Staphylococcus aureus [11]): 192 µg/mL (≈ 330 µM) | MIC (Staphylococcus aureus [12]): 256 µg/mL (≈ 440 µM) | MIC (Staphylococcus aureus [13]): 16 µg/mL (≈ 27.5 µM) | MIC (Staphylococcus aureus [14]): 24 µg/mL (≈ 41.3 µM) | fold change (FC) (Staphylococcus aureus [15]): 3 | MIC (Staphylococcus aureus [16]): 8 µg/mL (≈ 13.8 µM) | MIC (Staphylococcus aureus [17]): 24 µg/mL (≈ 41.3 µM) | MIC (Staphylococcus aureus [18]): 32 µg/mL (≈ 55 µM) | MIC (Staphylococcus aureus [19]): 24 µg/mL (≈ 41.3 µM) | MIC (Staphylococcus aureus [20]): 24 µg/mL | MIC (Staphylococcus aureus [21]): 32 µg/mL (≈ 55 µM) | MIC (Staphylococcus aureus [22]): 24 µg/mL | MIC (Staphylococcus aureus [23]): 24 µg/mL (≈ 41.3 µM) | MIC (Staphylococcus aureus [24]): 24 µg/mL (≈ 41.3 µM) | MIC (Staphylococcus aureus [25]): 64 µg/mL | MIC (Staphylococcus aureus [26]): 16 µg/mL | MIC (Staphylococcus aureus [27]): 12 µg/mL (≈ 20.6 µM) | MIC (Staphylococcus aureus [28]): 8 µg/mL (≈ 13.8 µM) | MIC (Staphylococcus aureus [29]): 256 µg/mL | MIC (Staphylococcus aureus [30]): 16 µg/mL (≈ 27.5 µM) | MIC (Staphylococcus aureus [31]): 16 µg/mL (≈ 27.5 µM)
